According to ChEMBL document CHEMBL2396529, “Synthesis and anticancer mechanism investigation of dual Hsp27 and tubulin inhibitors” (J Med Chem, 2013):

Assays:
SK-BR-3 = assay: Antiproliferative activity against human SKBR3 cells after 48 hrs by MTT assay; assay type: functional, cell-based; conditions: SK-BR-3, 48 h
In short: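 MTT assay on SKBR-3 cells (RPMI 1640, 10% heat-inactivated FBS, 37 °C, 5% CO2), seeded 24 h before dosing, then exposed 48 h to a concentration series in DMSO (final ≤0.1%) with vehicle-matched controls. Afterwards 0.5 mg/mL MTT for 2 h, formazan dissolved in DMSO, A570 read, six replicates. IC50 from nonlinear regression.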

[1] = molecular target: Heat shock protein beta-1 (Homo sapiens) (UniProt P04792); assay: Inhibition of HSP27 (unknown origin) assessed as increase in DTT-induced insulin B chain aggregation at 5 uM incubated for 5 mins prior to DTT-treatment measured after 30 mins by spectrophotometric analysis relative to control
Sequence of Heat shock protein beta-1 (Homo sapiens) (P04792 whole entry): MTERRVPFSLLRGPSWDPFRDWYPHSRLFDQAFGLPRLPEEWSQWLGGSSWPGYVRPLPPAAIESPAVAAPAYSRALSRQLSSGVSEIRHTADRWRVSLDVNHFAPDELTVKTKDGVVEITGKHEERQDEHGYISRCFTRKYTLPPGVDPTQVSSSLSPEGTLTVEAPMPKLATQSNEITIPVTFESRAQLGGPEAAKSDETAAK

[2] = molecular target: Heat shock protein beta-1 (Homo sapiens) (UniProt P04792); assay: Inhibition of HSP27 (unknown origin) assessed as increase in DTT-induced insulin B chain aggregation at 10 uM incubated for 5 mins prior to DTT-treatment measured after 30 mins by spectrophotometric analysis relative to control

| SMILES | IC50 (SK-BR-3) [nM] | further results |
| --- | --- | --- |
| COc1ccc(OC)c(COc2cc(NC(=O)c3ccc4c(c3)OCO4)ccc2N(C)S(C)(=O)=O)c1 | 7.52 |  |
| Cc1ccc(C)c(COc2cc(NC(=O)C3CCCCC3)ccc2N(C)S(C)(=O)=O)c1 |  | inhibition [1]: 29% |
| COc1ccc(C(=O)Nc2ccc(N(C)S(=O)(=O)C(F)(F)F)c(OCc3cc(C)ccc3C)c2)cc1 | 5320 |  |
| CN(c1ccc(NC(=O)c2ccc3ccccc3c2)cc1OCc1cc(Cl)ccc1Cl)S(C)(=O)=O | 2210 |  |
| COc1ccc(OC)c(COc2cc(NC(=O)c3ccc(OC)c(OC)c3)ccc2N(C)S(=O)(=O)C(F)(F)F)c1 | 550 |  |
| COc1ccc(OC)c(COc2cc(NC(=O)c3ccc(Br)cc3)ccc2NS(C)(=O)=O)c1 | 9.58 |  |
| CCCCCCOc1cc(NC(=O)c2ccc3ccccc3c2)ccc1N(C)S(C)(=O)=O | 64300 |  |
| COc1ccc(C(=O)Nc2ccc(N(C)S(C)(=O)=O)c(OCc3cc(C)ccc3C)c2)cc1 |  | inhibition [2]: 30% |
| COc1ccc(OC)c(COc2cc(NC(=O)c3ccc4ccccc4c3)ccc2N(C)S(C)(=O)=O)c1 | 16.6 |  |
| Cc1ccc(C(F)(F)F)cc1COc1cc(NC(=O)c2ccc(Br)cc2)ccc1N(C)S(C)(=O)=O | 9490 |  |
| COc1ccc(OC)c(COc2cc(NC(=O)c3ccc(I)cc3)ccc2N(C)S(=O)(=O)C(F)(F)F)c1 | 510 |  |

Now from value to compound, other results behind:

| IC50 (SK-BR-3) [nM] | SMILES | further results |
| --- | --- | --- |
| 710 | COc1ccc(OC)c(COc2cc(NC(=O)c3ccc4c(c3)OCO4)ccc2N(C)S(=O)(=O)C(F)(F)F)c1 |  |
| 3.51 | COc1ccc(OC)c(COc2cc(NC(=O)c3ccc(Br)cc3)ccc2N(C)S(C)(=O)=O)c1 |  |
| 21800 | Cc1ccc(C)c(COc2cc(NC(=O)c3ccc4c(c3)OCO4)ccc2N(C)S(=O)(=O)C(F)(F)F)c1 |  |
| 13.3 | COc1ccc(OC)c(COc2cc(NC(=O)c3ccc4ccccc4c3)ccc2NS(C)(=O)=O)c1 |  |
| 2030 | COc1ccc(C(=O)Nc2ccc(N(C)S(C)(=O)=O)c(OCc3cc(C(F)(F)F)ccc3C)c2)cc1 |  |
| 35.2 | COc1ccc(OC)c(COc2cc(NC(=O)c3ccc4c(c3)OCO4)ccc2NS(C)(=O)=O)c1 |  |
| 20000 | CCCCCCOc1cc(NC(=O)c2ccc(OC)cc2)ccc1N(C)S(C)(=O)=O |  |
| 2850 | CN(c1ccc(NC(=O)c2ccc3c(c2)OCO3)cc1OCc1cc(Cl)ccc1Cl)S(C)(=O)=O |  |
| 11 | COc1ccc(OC)c(COc2cc(NC(=O)c3ccc(OC)c(OC)c3)ccc2NS(C)(=O)=O)c1 |  |
| 200 | COc1ccc(OC)c(COc2cc(NC(=O)c3ccc4ccccc4c3)ccc2N(C)S(=O)(=O)C(F)(F)F)c1 |  |
| 100000 | CCCCCCOc1cc(NC(=O)c2ccc(OC)c(OC)c2)ccc1N(C)S(C)(=O)=O |  |
